{"data": "Results of several laboratories", "note": "Compare with care: the assays were run in different laboratories."}
{"Compound": "CC1(C)S[C@@H]2[C@H](NC(=O)[C@H](N)c3ccccc3)C(=O)N2[C@H]1C(=O)O", "organism": "Staphylococcus haemolyticus", "test": "microbial growth", "setting": "clinical isolate", "quantity": "MIC", "result": "> 200 µg/mL"}
{"Compound": "COC(=O)N[C@H](C(=O)N1CC2(CC2)C[C@H]1c1nc(-c2ccc3c(c2)C(F)(F)c2cc(-c4ccc5[nH]c([C@@H]6[C@H]7CC[C@H](C7)N6C(=O)[C@@H](NC(=O)OC)C(C)C)nc5c4)ccc2-3)c[nH]1)C(C)C", "organism": "Trypanosoma cruzi", "test": "parasite growth", "test system": "Vero, TULAHUEN", "setting": "72 h, intracellular, amastigote", "quantity": "IC50", "result": "60 nM"}
{"Compound": "CN[C@H](CC(C)C)C(=O)N[C@H]1C(=O)N[C@@H](CC(N)=O)C(=O)N[C@H]2C(=O)N[C@H]3C(=O)N[C@H](C(=O)N[C@H](C(=O)O)c4cc(O)cc(O)c4-c4cc3ccc4O)[C@H](O)c3ccc(c(Cl)c3)Oc3cc2cc(c3O[C@@H]2O[C@H](CO)[C@@H](O)[C@H](O)[C@H]2O[C@H]2C[C@](C)(N)[C@H](O)[C@H](C)O2)Oc2ccc(cc2Cl)[C@H]1O", "organism": "Staphylococcus haemolyticus", "test": "microbial growth", "setting": "clinical isolate", "quantity": "MIC", "result": "0.78 µg/mL"}
{"Compound": "O=C(Cn1ccnc1[N+](=O)[O-])NCc1ccccc1", "organism": "Trypanosoma cruzi", "test": "parasite growth", "test system": "LLC-MK2", "setting": "48 h, intracellular, amastigote", "quantity": "IC50", "result": "0.71 µg/mL"}
{"Compound": "CN1CCN(c2ncc(-c3ccc4nncc(Nc5ncccn5)c4c3)cn2)CC1", "organism": "Trypanosoma cruzi", "test": "parasite growth", "test system": "C2C12", "setting": "intracellular, amastigote", "quantity": "EC50", "result": "> 10000 nM"}
{"Compound": "CC1CCC(C(C)C)C(OC2=C(Cl)C(=O)c3ccccc3C2=O)C1 (stereo not shown)", "organism": "Alternaria alternata", "test": "microbial growth, broth dilution", "quantity": "MIC", "result": "12 µg/mL"}
{"Compound": "COc1ccc(Nc2cnnc3cc(-c4ccc(N5CCN(C)CC5)cc4)ccc23)nc1", "organism": "Trypanosoma cruzi", "test": "parasite growth", "test system": "C2C12", "setting": "intracellular, amastigote", "quantity": "EC50", "result": "2100 nM"}
{"Compound": "OC(Cn1cncn1)(Cn1cncn1)c1ccc(F)cc1F", "organism": "Alternaria alternata", "test": "microbial growth, broth dilution", "quantity": "MIC", "result": "10 µg/mL"}
{"Compound": "CN1CCN(c2ncc(-c3ccc4nncc(Nc5cnccn5)c4c3)cn2)CC1", "organism": "Trypanosoma cruzi", "test": "parasite growth", "test system": "C2C12", "setting": "intracellular, amastigote", "quantity": "EC50", "result": "> 10000 nM"}
{"Compound": "CC[C@@H]1/C=C(\\C)C[C@H](C)C[C@H](OC)[C@H]2O[C@@](O)(C(=O)C(=O)N3CCCC[C@H]3C(=O)O[C@H](/C(C)=C/[C@@H]3CC[C@H](Cl)[C@H](OC)C3)[C@H](C)[C@@H](O)CC1=O)[C@H](C)C[C@@H]2OC", "organism": "Trypanosoma cruzi", "test": "parasite growth", "test system": "Vero, TULAHUEN", "setting": "72 h, intracellular, amastigote", "quantity": "IC50", "result": "2130 nM"}
